High-throughput results from PubChem.
Mcl1-Bid inh: Mcl-1/Bid binding inhibitors, primary screen, biochemical, TR-FRET, 1536-well; Induced myeloid leukemia cell differentiation protein Mcl-1 (Homo sapiens), Q07820; TR-FRET Mcl-1/Bid-Dy647 peptide binding; inhibition, % at 21.7 µM; 0.97% of 220,000 active; AID 1021, 2008;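 active = compounds that cut the binding signal by more than half at the single screening dose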;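 also: His-tagged Mcl-1 with europium anti-His antibody binding Bid BH3 peptide; 0% = Mcl-1 plus peptide wells and 100% = peptide-only wells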
Target sequence (Q07820 whole entry, looked up): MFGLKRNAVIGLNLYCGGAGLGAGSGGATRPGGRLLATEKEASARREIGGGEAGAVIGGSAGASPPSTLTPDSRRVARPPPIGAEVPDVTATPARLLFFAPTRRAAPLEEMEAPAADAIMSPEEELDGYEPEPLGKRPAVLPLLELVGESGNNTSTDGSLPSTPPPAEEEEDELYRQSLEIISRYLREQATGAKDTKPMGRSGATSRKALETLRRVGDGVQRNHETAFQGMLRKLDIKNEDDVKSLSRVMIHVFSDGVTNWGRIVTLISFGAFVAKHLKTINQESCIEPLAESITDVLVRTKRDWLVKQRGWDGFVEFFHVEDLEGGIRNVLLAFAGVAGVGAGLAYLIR
MCL1-BIM inh: inhibitors of MCL1 binding to BIM-BH3, primary screen, biochemical, fluorescence polarization; Induced myeloid leukemia cell differentiation protein Mcl-1 (Homo sapiens), Q07820; GST-MCL1 / FITC-Bim-BH3 fluorescence polarization; inhibition, % at 10.9 µM; 0.68% of 320,000 active; AID 2057, 2009;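 active = inhibition above the mean inhibition of all tested compounds plus 3 SD, set per campaign, cut at about 40% in these data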;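 also: 0% = DMSO wells and 100% = unlabeled Bim-BH3 peptide control; higher means more loss of mP so more displacement of Bim peptide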
Bim-Mcl-1: inhibitors of Bim peptide binding to Mcl-1, primary screen, biochemical, bead-based flow cytometry, multiplex | Induced myeloid leukemia cell differentiation protein Mcl-1 (Homo sapiens), Q07820 | Bim peptide-Mcl-1 binding | inhibition, % at 10 µM | 0.1% of 190,000 active | AID 1009, 2008; in the data active = inhibition above about 40%;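 also: 0% = no compound tracer wells and 100% = peptide blocker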
RBBP9 inh: human RBBP9 inhibitors, primary screen, biochemical, fluorescence polarization, FP-Rh probe, HTS. Serine hydrolase RBBP9 (Homo sapiens), O75884. recombinant RBBP9. inhibition, % at 7.94 µM. 0.2% of 220,000 active. AID 1515, 2009;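 active = inhibition above the campaign mean of all tested compounds plus 3 SD, cut at about 14% in these data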;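 also: plate controls were DMSO wells with RBBP9 for no effect and wells lacking RBBP9 protein for full effect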
Target sequence (O75884 whole entry, looked up): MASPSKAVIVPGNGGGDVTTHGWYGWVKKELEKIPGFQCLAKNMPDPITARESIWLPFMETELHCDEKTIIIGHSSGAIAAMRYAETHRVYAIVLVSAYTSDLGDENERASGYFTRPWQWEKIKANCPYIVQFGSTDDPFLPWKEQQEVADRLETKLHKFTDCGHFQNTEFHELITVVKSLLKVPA
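Material: RBBP9 protein. Amount: RBBP9 at 2.5 µM in dispensed solution, before mixing. Schedule: 30 min then 45 min, 25 °C. Medium: Tris buffer pH 8.0, NaCl, Pluronic. Measured by: fluorescence polarization. Measure: percent inhibition from mP, scaled between DMSO and no-protein wells. Replication: one well per compound.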
Mcl1 Noxa PPI: Mcl-1/Noxa binding inhibitors, primary screen, biochemical, TR-FRET, 1536-well | Induced myeloid leukemia cell differentiation protein Mcl-1 (Homo sapiens), Q07820 | TR-FRET Mcl-1/Noxa peptide binding, 2 h | inhibition, % at 21.7 µM | 1.5% of 220,000 active | AID 1022, 2008;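 active = compounds that cut the protein-peptide binding signal by more than 50% relative to plate controls in a single-dose test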;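 also: His-tagged Mcl-1 with rhodamine Noxa BH3 peptide and terbium anti-His antibody; 0% = Mcl-1 plus Noxa peptide wells and 100% = peptide-only wells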
EBV gp42 inh: Epstein-Barr virus gp42 inhibitors, primary screen, biochemical, uHTS, fluorescence polarization; Fluorescence polarization binding assay, mP read-out; inhibition, % (tested at 21.74 µM); 0.42% of 220,000 active; AID 1085, 2008; in the data active = inhibition above about 50%
Numbers without * were called inactive; x = no result given; ! = not confirmed by another sample. Shown are actives, neighbours in structure and some others; about 2.2% of the full set was active somewhere.

SMILES | Mcl1-Bid inh | MCL1-BIM inh | Bim-Mcl-1 | RBBP9 inh | Mcl1 Noxa PPI | EBV gp42 inh
CCN(CC(=O)Nc1c(F)cccc1F)C(=O)c1ccc(N2CCCCC2)c([N+](=O)[O-])c1 | x | 2 | x | x | x | x
CN(CC(=O)Nc1ccc(Cl)c(C(F)(F)F)c1)C(=O)c1ccc(N2CCOCC2)c([N+](=O)[O-])c1 | x | -9 | x | x | x | x
CCN(CC1CCCO1)C(=O)C1CCN(C2CCN(Cc3ccccc3C)CC2)CC1 (configuration not stated) | x | 9 | x | x | x | x
CC(C)c1ccc(OCc2ccc(C(=O)O)o2)cc1 | -3 | -4 | x | 12 | 69* | -17
Clc1ccccc1CN1CCC(Cc2ccccc2)CC1 | 54* | 2 | -3 | -1 | 20 | 2
CCC(=O)Nc1ccc(/C(C)=N\NC(=O)c2ccc(C)s2)cc1 | -9 | 3 | 0 | -9 | -5 | -10
CC(NCc1cc(Br)ccc1OCC(N)=O)C12CC3CC(CC(C3)C1)C2 (configuration not stated) | x | 9 | x | x | x | x
CCOc1ccc(C2NC(=O)CCC2[N+](=O)[O-])cc1 (configuration not stated) | x | 7 | x | x | x | x
CN(c1ccccc1)S(=O)(=O)c1ccc(C(=O)NCc2ccccc2F)cc1 | x | -4 | x | x | x | x
Cc1ccc(-c2cc(-c3ccccc3Cl)c(C#N)c(N)n2)o1 | 28 | 23 | 1 | -3 | 60* | 15
CC(=O)Nc1ccc(NC(=O)CSc2nnc(C3CC3)n2C)cc1 | 3 | 2 | 4 | -14 | 14 | -6
O=C(CSc1nc2ncccc2[nH]1)Nc1ccc2c(c1)OCO2 | -3 | 3 | x | 3 | -11 | 73*
Cc1cccc(OCCC(=O)Nc2ccc(Cl)cc2F)c1 | x | 1 | x | x | x | x
Oc1c(Cl)cc(Cl)cc1/C=C/c1ccc2cccc(O)c2n1 | -56 | -4 | 2 | -4 | 82* | 4
O=c1[nH]c2ccccc2c(O)c1O | -2 | 1 | 0 | 16* | 47 | -17
COc1ccc(Cn2cc3c(-c4ccc(F)cc4)nnc-3c3cc(OC)c(OC)cc32)cc1 | -41 | 36 | 3 | -7 | 30 | -41
OC(CNC1CCCCC1)COCCOc1ccc(Br)cc1 (configuration not stated) | -8 | 5 | 49* | -7 | 21 | -18
Cc1sc(NC(=O)c2ccccc2)c(C(=O)c2ccccc2)c1C | 0 | 4 | -8 | -5 | 14 | -16
Cc1nnc(N2C(=O)C(O)=C(C(=O)c3ccco3)C2c2ccc(C(C)C)cc2)s1 (configuration not stated) | -1 | 37 | -2 | -5 | 26 | 72*
CCCCNC(=O)CSc1ccc(S(=O)(=O)N2CCOCC2)cn1 | x | -1 | x | x | x | x
C=CCN1C(=O)/C(=C\C=C2\N(C)c3ccccc3C2(C)C)SC1=S | -11 | -133 | 7 | -10 | -15 | 90*
CCN1C(=O)[C@H]2[C@@H](c3ccc(-c4ccc(F)cc4)cc3)N3CCCC[C@@]3(C(=O)OC)[C@H]2C1=O | x | 4 | x | x | x | x
CCCCn1c(N)c(N(CC(C)C)C(=O)C(C)SCc2nc3sc(C)c(C)c3c(=O)[nH]2)c(=O)[nH]c1=O (configuration not stated) | x | 6 | x | x | x | x
C/C(Cc1ccccc1)=N\NC(=O)CNC(=O)c1ccc(Cl)cc1Cl | -13 | 10 | x | -14 | 12 | -6
COc1ccc(N2C(=O)CC(N3CCN(c4cccc(Cl)c4)CC3)C2=O)cc1 (configuration not stated) | x | 13 | x | x | x | x
SMILES | Mcl1-Bid inh | MCL1-BIM inh | Bim-Mcl-1 | RBBP9 inh | Mcl1 Noxa PPI | EBV gp42 inh
CCN(CC)CCCNC(=O)c1ccc2c3n(nc2c1)-c1ccc(Cl)cc1CO3 | x | 7 | x | x | x | x
CCc1ccc(OCC(=O)c2c(O)c3ccccc3oc2=O)cc1 | -8 | -1 | -3 | -1 | 29 | -1
CN(CC(=O)Nc1cccnc1)S(=O)(=O)c1ccccc1 | 64* | 3 | -2 | -6 | -1 | 12
O=C(N/N=C/c1ccc(OC(=O)c2ccc([N+](=O)[O-])cc2)cc1)c1cccnc1 | x | 8 | x | x | x | x
CC(C(=O)NCc1ccco1)n1ccc2cc(S(=O)(=O)N3CCCCC3)ccc21 (configuration not stated) | x | 4 | x | x | x | x
O=[N+]([O-])c1ccc2c(c1)nnn2-c1ccccc1 | x | 6 | x | x | x | x
[O-]c1c[n+](-c2ccc(-[n+]3cc([O-])on3)cc2)no1 | -30 | 23 | 3 | -10 | 57* | 33
COC(=O)c1ccc2c(=O)n(CC3CCCO3)c(SCC(=O)Nc3ccc(OC)cc3OC)nc2c1 (configuration not stated) | 57* | 6 | x | 1 | -39 | -17
Cc1cccc(C)c1NC(=O)Cn1nc(-c2ccc(Cl)s2)ccc1=O | x | 5 | x | x | x | x
N#C/C(=C\c1ccc([N+](=O)[O-])o1)C(=O)Nc1ccc(F)cc1 | -51 | 28 | 1 | -4 | 65* | 6
CSC1=NSC2=NC(=O)/C(=C\c3coc4ccccc4c3=O)C(=N)N12 | -32 | -39 | -3 | -14 | -31 | 76*
Cc1cc(NC(=O)/C(C#N)=C/c2ccco2)n(-c2ccccc2)n1 | -23 | -2 | -2 | -6 | 8 | -4
CS(=O)(=O)c1ccc(C(=O)Nc2ccc(N3CCOCC3)cc2)c(Cl)c1 | -40 | -1 | -1 | 0 | 12 | 2
CSc1ccc(CNC(=O)C2CCC(=O)N(CCc3cccc(F)c3)C2)cc1 (configuration not stated) | x | 7 | x | x | x | x
O=[N+]([O-])c1cc(Cl)cc(/C=N/Nc2nc3ccccc3s2)c1O | -15 | 9 | -1 | 1 | 67* | -6
CCN1CCN(CC(=O)Nc2cc3c(cc2C(C)=O)OCO3)CC1 | 58* | 8 | 2 | -11 | 21 | -9
Cc1ccc(NC(=O)CN2C(=O)S/C(=C/c3ccc(O)c([N+](=O)[O-])c3)C2=O)cc1C | 21 | x | -3 | 5 | 73* | 65*
CN(C)c1ncc(/C=C2/C(=O)NC(=S)N(C3CCCCC3)C2=O)cn1 | 9 | x | 0 | -6 | 61* | -8
Cc1cc(=O)cc(C)n1-c1ccccc1N | x | 11 | x | x | x | x
CC1(C)Cc2c(C#N)c(N3CCN(C(=O)c4ccccc4Cl)CC3)nc(-c3ccco3)c2CS1 | -21 | 43* | 0 | -6 | 46 | -19
COc1cc(C2C(C#N)=C(N)OC3=C2C(=O)CCC3)c([N+](=O)[O-])cc1OC (configuration not stated) | -18 | 194* | 2 | -4 | 97* | 83*
COc1ccc(S(N)(=O)=O)cc1C(=O)NC1CCCc2ccccc21 (configuration not stated) | x | -6 | x | x | x | x
O=C(CCN1C(=O)/C(=C/c2ccc3c(c2)OCO3)SC1=S)NNC(=O)c1cccnc1 | 53* | -9 | -21 | 3 | 35 | -12
Cc1ccc2c(c1)C1C=CCC1C(C(=O)O)N2 (configuration not stated) | 89* | 108* | 9 | -1 | 107* | 79*
